14 compounds from ChEMBL document CHEMBL1135407, “Structure-based design of a parallel synthetic array directed toward the discovery of irreversible inhibitors of human rhinovirus 3C protease” (J Med Chem, 2002) can be followed below.

pEC50: −log10 of the molar value.

For experiment [1], the system named is HeLa. Nature of the experiment: 50% cytotoxic concentration required to inhibit HRV-14 infected H1HeLa cells. The format is functional. The conditions noted are these: Homo sapiens.
Experiment [2] has as its target T1, Human rhinovirus A protease (Human rhinovirus sp., UniProt Q4U254).
T1 sequence (Q4U254 whole entry): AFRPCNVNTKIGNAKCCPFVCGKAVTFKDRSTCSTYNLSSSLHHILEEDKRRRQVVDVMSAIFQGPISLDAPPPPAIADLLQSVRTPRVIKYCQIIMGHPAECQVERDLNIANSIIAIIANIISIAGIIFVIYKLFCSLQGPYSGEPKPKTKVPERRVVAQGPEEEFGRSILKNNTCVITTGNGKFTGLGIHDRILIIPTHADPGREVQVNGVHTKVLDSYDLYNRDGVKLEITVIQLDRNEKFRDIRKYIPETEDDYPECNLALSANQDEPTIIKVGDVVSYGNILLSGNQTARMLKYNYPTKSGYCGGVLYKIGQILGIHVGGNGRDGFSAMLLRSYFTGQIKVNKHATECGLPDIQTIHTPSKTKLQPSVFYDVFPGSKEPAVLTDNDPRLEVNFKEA
Nature of the experiment: Inhibition of Human Rhinovirus 14 (HRV14) Protease 3C.

The target of experiment [3] is T2, Human rhinovirus A protease (Human rhinovirus sp.) (UniProt Q4U254).
T2 sequence (whole entry): T1 sequence (Q4U254 whole entry)
Nature of the experiment: Rate of inactivation of Human Rhinovirus 14 (HRV14) Protease 3C. In a few lines: (§1)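 Irreversible (Michael acceptor) inactivation of HRV-14 3C protease, reported as a second-order rate of inactivation in M^-1 sec^-1.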

Experiment [4] concerns the target T1, Human rhinovirus A protease. Description: 50% effective concentration required to inhibit Human Rhinovirus 2 Protease 3C.
For experiment [5], the target named is T2, Human rhinovirus A protease (Human rhinovirus sp.). Description: Ability to inactivate Human Rhinovirus 2 Protease 3C.
The target in experiment [6] is T1, Human rhinovirus A protease. Description: 50% effective concentration required to inhibit Human Rhinovirus 89 Protease 3C.
Experiment [7] has the same target. Nature of the experiment: 50% effective concentration required to inhibit Human Rhinovirus 16 Protease 3C.
The target is the same in experiment [8]. Description: 50% effective concentration required to inhibit Human Rhinovirus 10 Protease 3C.
In experiment [9] the target is T2, Human rhinovirus A protease (Human rhinovirus sp.). Nature of the experiment: Ability to inactivate Human Rhinovirus 16 Protease 3C.
Experiment [10] shares this target. Description: Ability to inactivate Human Rhinovirus 89 Protease 3C.
For experiment [11] the target is unchanged. Nature of the experiment: Evaluated for the rate of inactivation of Human Rhinovirus 14 (HRV14) Protease 3C. In a few lines: as §1
Experiment [12] concerns the target T1, Human rhinovirus A protease. Nature of the experiment: 50% effective concentration required to inhibit Human Rhinovirus 1A Protease 3C.

One may read the CC50 as the concentration giving 50% cytotoxicity. The low end stands for harm at low concentration, the high end for better tolerance by the cells. What is called pEC50 is the negative decadic logarithm of the EC50, by convention in mol/L. A low value points to a high EC50.

In experiment [1], `CCOC(=O)/C=C/[C@H](C[C@@H]1CCNC1=O)NC(=O)/C=C/c1ccc2c(c1)OCO2` showed a CC50 of more than 10 µM. For the same compound, in experiment [2], the pEC50 is 5.74. For the same compound, in experiment [3], the K obs / 1 came out at 1960 M⁻¹ s⁻¹.
In the same order, the values of `CCOC(=O)/C=C/[C@H](C[C@@H]1CCNC1=O)NC(=O)C1=Cc2ccccc2OC1` are more than 100 µM, 5.92 and 886 M⁻¹ s⁻¹.
In the same order, the values of `CCOC(=O)/C=C/[C@H](C[C@@H]1CCNC1=O)NC(=O)/C=C/c1cc2c(cc1Br)OCO2` are more than 100 µM, 6.31 and 14400 M⁻¹ s⁻¹.
For the compound `CCOC(=O)/C=C/[C@H](C[C@@H]1CCNC1=O)NC(=O)c1ccc2ccccc2c1`, the results for the pEC50 in [4] and in experiment [2] were 5.85 and 6.82, respectively. Also, the K obs / 1 in [5] stood at 110 M⁻¹ s⁻¹; in experiment [3] it was 1090 M⁻¹ s⁻¹. Moreover, the cytotoxic concentration (CC50) in experiment [1] was more than 100 µM.
`CCOC(=O)/C=C/[C@H](C[C@@H]1CCNC1=O)NC(=O)/C=C/c1cc(Br)ccc1Br` returned a K obs / 1 in experiment [3] of 6850 M⁻¹ s⁻¹.
`CCOC(=O)/C=C/[C@H](C[C@@H]1CCNC1=O)NC(=O)/C=C/c1ccc(F)c(Br)c1` showed a CC50 in experiment [1] of more than 100 µM. The pEC50 in [2] is 6.20. Also, the K obs / 1 in [3] is 2860 M⁻¹ s⁻¹.
Regarding `CCOC(=O)/C=C/[C@H](CCC(N)=O)NC(=O)C(Cc1ccccc1)NC(=O)[C@H](CC(C)C)NC(=O)OCc1ccccc1` (stereo partly specified), the pEC50 in experiment [6] is 5.20; in experiment [4], 5.80; in experiment [7], 5.64; in [8], 6.22; in [2] it was 6.27. Moreover, the K obs / 1 in experiment [5] worked out at 2000 M⁻¹ s⁻¹; in experiment [9], 6530 M⁻¹ s⁻¹; in [3], 25000 M⁻¹ s⁻¹; in [10], 3440 M⁻¹ s⁻¹. This compound came in with a CC50 in experiment [1] of more than 100 µM.
Consider `CCOC(=O)/C=C/[C@H](C[C@@H]1CCNC1=O)NC(=O)c1cc(-c2ccccc2)oc1C`, for which, in experiment [1], the cytotoxic concentration (CC50) is more than 100 µM. This compound showed a pEC50 in [2] of 5.71. This compound also gave a K obs / 1 in experiment [3] of 4740 M⁻¹ s⁻¹.
The compound `CCOC(=O)/C=C/[C@H](C[C@@H]1CCNC1=O)NC(=O)/C=C/c1cccc(Br)c1` registered a K obs / 1 in experiment [11] of 2560 M⁻¹ s⁻¹. Moreover, the CC50 in [1] was more than 10 µM. In [2], this compound showed a pEC50 of 5.85.
For the compound `CCOC(=O)/C=C/[C@H](C[C@@H]1CCNC1=O)NC(=O)/C=C/c1ccc(C)c(Br)c1`, in experiment [1], the half-maximal cytotoxic concentration (CC50) is more than 10 µM. Further, in [2], the pEC50 was 5.89. Further, in experiment [3], the K obs / 1 came to 4080 M⁻¹ s⁻¹.
As for `CCOC(=O)/C=C/[C@H](C[C@@H]1CCNC1=O)NC(=O)c1ccc2cc(C)ccc2c1`, in experiment [1], the CC50 was more than 100 µM. The compound also gave a pEC50 in [2] of 6.06. The compound further returned a K obs / 1 in experiment [3] of 5000 M⁻¹ s⁻¹.
With `CCOC(=O)/C=C/[C@H](C[C@@H]1CCNC1=O)NC(=O)C1=Cc2cc(Br)ccc2OC1`, the pEC50 in [8] was 6.26; in experiment [2] it was 6.74. In addition, the K obs / 1 in [5] was determined as 372 M⁻¹ s⁻¹; in [3], 25000 M⁻¹ s⁻¹. The compound also returned a CC50 in experiment [1] of more than 100 µM.
Turning to `CCOC(=O)/C=C/[C@H](C[C@@H]1CCNC1=O)NC(=O)C1=Cc2cc(Cl)ccc2OC1`, the negative logarithm of the EC50 (pEC50) in [12] is 5.29; in experiment [4], 6.19; in experiment [8] it was 6.34; in [2] it was 6.80. In addition, the K obs / 1 in experiment [5] was 385 M⁻¹ s⁻¹; in experiment [9], 2200 M⁻¹ s⁻¹; in experiment [3], 19700 M⁻¹ s⁻¹. For the same compound, in [1], the CC50 was more than 100 µM.
On to `CCOC(=O)/C=C/[C@H](C[C@@H]1CCNC1=O)NC(=O)c1ccc2ccc(Br)cc2c1`, for which the cytotoxic concentration (CC50) in [1] was more than 50 µM. For the same compound, the pEC50 in experiment [2] is 6.74. Further, the K obs / 1 in [3] is 31400 M⁻¹ s⁻¹.
